Measurements from ChEMBL document CHEMBL3271951, “Synthesis and biological activity of 2- and 4-substituted 6,7-dihydroxy-1,2,3,4-tetrahydroisoquinolines” (1976).

T1: Catechol O-methyltransferase (Rattus norvegicus) (UniProt P22734)
T1 sequence (whole entry): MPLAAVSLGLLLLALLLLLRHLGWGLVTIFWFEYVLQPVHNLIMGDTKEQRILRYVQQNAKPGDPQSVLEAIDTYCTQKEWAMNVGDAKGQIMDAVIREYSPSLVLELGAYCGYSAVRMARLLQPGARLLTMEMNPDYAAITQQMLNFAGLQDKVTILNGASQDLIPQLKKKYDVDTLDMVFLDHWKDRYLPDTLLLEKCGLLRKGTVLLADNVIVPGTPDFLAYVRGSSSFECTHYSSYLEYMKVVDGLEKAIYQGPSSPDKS

B1: Catechol O-methyltransferase (Rattus norvegicus), P22734 (protein)
chain: T1 sequence (whole entry)

Columns and labels:
Mus musculus = test: Induction of DL-norepinephrine-7-3H release from ARS HA(ICR)f outbred Swiss albino mouse heart assessed as remaining level at 10 mg/kg, sc after 2 hrs relative to control; type: functional; conditions: route subcutaneous
In short: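 Mice (about 20 g) given 1.0 nmol (5 μCi) Norepi-3H iv by tail vein in isotonic NaCl with heparin. Compound 10 mg/kg sc 1 hr later; saline-injected controls. Hearts removed, homogenized in 10 vol 0.4 N HClO4 and centrifuged; tritium in the supernatant counted. Expressed as % of control, mean of duplicate determinations with five mice each.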

[1] = molecular target: T1, Catechol O-methyltransferase (Rattus norvegicus); test: Competitive inhibition of Sprague-Dawley rat liver COMT assessed as inhibition of methyl group transformation from SAM to DL-epinephrine-7-14C after 10 mins by scintillation spectrophotometric analysis
In short: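 Partially purified rat liver COMT (calcium phosphate stage). SAM 1.0 mM as methyl donor, Epi-14C 0.05 μCi, epinephrine varied 54-404 μM, 10 min, stopped with borate pH 10.0. Radiolabeled metanephrine and paranephrine extracted with toluene-isoamyl alcohol (3:2) and counted. Reciprocal velocity vs reciprocal epinephrine plots give the inhibition pattern; Ki by Cleland's procedure.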

[2] = substrate: CC1CN(C)Cc2cc(O)c(O)cc21; test: (§1) Activity of Sprague-Dawley rat liver COMT using [14CH3]-SAM as methyl group donor after 10 mins by scintillation spectrophotometric analysis
In short: (§2)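 Rat liver COMT (male Sprague-Dawley, 180-200 g) purified through the calcium phosphate stage, approx 50-fold. Test catechol at 50-500 μM as substrate, SAM 1.0 mM with SAM-14CH3 0.05 μCi, 10 min incubation, stopped with borate buffer pH 10.0. O-methylated product extracted into toluene-isoamyl alcohol (3:2) and counted. Km and Vmax from double-reciprocal plots using Cleland's equations.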

[3] = substrate: CNC[C@H](O)c1ccc(O)c(O)c1; test: as §1; in short: as §2
[4] = substrate: CC1(C)CNCc2cc(O)c(O)cc21; test: as §1; in short: as §2
[5] = substrate: CN1Cc2cc(O)c(O)cc2C(C)(C)C1; test: as §1; in short: as §2
[6] = substrate: CN1CCc2cc(O)c(O)cc2C1; test: as §1; in short: as §2
[7] = substrate: Oc1cc2c(cc1O)CNCC2; test: as §1; in short: as §2

Row | Molecule | Activity (Mus musculus) | Kis [1] | also measured
1 | Br.Oc1cc2c(cc1O)CNCC2 | 63% | 196 µM | 
2 | Br.CN1Cc2cc(O)c(O)cc2C(C)(C)C1 | 115% | 187 µM | 
3 | C[N+]1(C)CCc2cc(O)c(O)cc2C1.[Br-] | 43% | 191 µM | 
4 | Br.CC1(C)CNCc2cc(O)c(O)cc21 | 103% | 259 µM | 
5 | Br.CC1CN(C)Cc2cc(O)c(O)cc21 (centres undefined) | 107% | 101 µM | 
6 | Br.CN1CCc2cc(O)c(O)cc2C1 | 104% | 152 µM | 
7 | B1 |  |  | Km [2]: 754 µM; Vmax [2]: 21.2 nmol/mg/min; Km [3]: 398 µM; Vmax [3]: 19.8 nmol/mg/min; Km [4]: 310 µM; Vmax [4]: 17.4 nmol/mg/min; Km [5]: 410 µM; Vmax [5]: 12.1 nmol/mg/min; Km [6]: 670 µM; Vmax [6]: 18.5 nmol/mg/min; Km [7]: 540 µM; Vmax [7]: 15.5 nmol/mg/min
